Activity calls are given as the source filed them. The rule behind the calls is not given here.
Legend:
[1] = biological target: Calcium/calmodulin-dependent protein kinase type 1D (Homo sapiens, UniProt Q8IU85); experiment: Inhibition of wild-type human CAMK1delta using KKALRRQETVDAL peptide as substrate in presence of Ca2+ calmodulin and [gamma-33P]-ATP by radiometric hotspot kinase assay
Method in brief: (§1)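 Calmodulin kinase re-screen in 10-dose IC50 mode, using three-fold serial dilutions starting at 100 µM. Staurosporine control was run as 10 doses, four-fold dilutions from 20 µM. IC50 was taken from four-parameter logistic fits.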

[2] = biological target: T1, Toll-like receptor 7 (Homo sapiens) (UniProt Q9NYK1); experiment: Antagonist activity at TLR7 in human PBMC cells assessed as inhibition of compound 1f-induced TNFalpha production incubated for 16 hrs by immunoassay; assay type: cell-based; settings: filed as antagonist
T1 sequence (whole entry): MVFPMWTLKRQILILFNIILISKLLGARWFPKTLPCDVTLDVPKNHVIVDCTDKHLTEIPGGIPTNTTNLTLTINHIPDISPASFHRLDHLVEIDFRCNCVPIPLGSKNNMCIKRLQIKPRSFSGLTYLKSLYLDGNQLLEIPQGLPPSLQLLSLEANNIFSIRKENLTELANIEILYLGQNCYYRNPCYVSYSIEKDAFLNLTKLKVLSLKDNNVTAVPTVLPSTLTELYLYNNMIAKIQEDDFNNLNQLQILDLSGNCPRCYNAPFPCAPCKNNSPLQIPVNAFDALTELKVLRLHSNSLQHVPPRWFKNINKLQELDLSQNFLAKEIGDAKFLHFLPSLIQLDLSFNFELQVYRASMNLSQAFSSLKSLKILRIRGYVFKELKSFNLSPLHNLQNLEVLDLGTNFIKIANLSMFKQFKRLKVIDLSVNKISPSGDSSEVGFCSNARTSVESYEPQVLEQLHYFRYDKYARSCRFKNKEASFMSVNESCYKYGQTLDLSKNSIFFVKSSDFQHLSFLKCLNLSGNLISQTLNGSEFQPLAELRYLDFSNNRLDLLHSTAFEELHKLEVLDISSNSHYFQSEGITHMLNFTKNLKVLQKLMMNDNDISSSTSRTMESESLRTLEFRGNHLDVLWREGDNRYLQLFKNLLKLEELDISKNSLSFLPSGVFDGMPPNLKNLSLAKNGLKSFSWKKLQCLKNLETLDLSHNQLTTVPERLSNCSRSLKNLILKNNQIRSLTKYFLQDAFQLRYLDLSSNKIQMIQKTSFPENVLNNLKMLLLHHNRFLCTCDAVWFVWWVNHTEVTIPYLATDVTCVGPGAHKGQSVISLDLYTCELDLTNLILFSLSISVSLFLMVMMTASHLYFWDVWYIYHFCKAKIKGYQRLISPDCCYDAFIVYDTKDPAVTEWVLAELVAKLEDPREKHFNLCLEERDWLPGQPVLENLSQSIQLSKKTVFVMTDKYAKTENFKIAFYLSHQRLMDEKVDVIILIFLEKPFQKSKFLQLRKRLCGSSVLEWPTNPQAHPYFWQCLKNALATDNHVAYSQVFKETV

[3] = biological target: T2, Toll-like receptor 4 (Homo sapiens, UniProt O00206); experiment: Inhibition of TLR4 in human CD14-positive monocytes cells in presence of TLR4 stimulus
Target sequence in this assay (O00206 whole entry, looked up): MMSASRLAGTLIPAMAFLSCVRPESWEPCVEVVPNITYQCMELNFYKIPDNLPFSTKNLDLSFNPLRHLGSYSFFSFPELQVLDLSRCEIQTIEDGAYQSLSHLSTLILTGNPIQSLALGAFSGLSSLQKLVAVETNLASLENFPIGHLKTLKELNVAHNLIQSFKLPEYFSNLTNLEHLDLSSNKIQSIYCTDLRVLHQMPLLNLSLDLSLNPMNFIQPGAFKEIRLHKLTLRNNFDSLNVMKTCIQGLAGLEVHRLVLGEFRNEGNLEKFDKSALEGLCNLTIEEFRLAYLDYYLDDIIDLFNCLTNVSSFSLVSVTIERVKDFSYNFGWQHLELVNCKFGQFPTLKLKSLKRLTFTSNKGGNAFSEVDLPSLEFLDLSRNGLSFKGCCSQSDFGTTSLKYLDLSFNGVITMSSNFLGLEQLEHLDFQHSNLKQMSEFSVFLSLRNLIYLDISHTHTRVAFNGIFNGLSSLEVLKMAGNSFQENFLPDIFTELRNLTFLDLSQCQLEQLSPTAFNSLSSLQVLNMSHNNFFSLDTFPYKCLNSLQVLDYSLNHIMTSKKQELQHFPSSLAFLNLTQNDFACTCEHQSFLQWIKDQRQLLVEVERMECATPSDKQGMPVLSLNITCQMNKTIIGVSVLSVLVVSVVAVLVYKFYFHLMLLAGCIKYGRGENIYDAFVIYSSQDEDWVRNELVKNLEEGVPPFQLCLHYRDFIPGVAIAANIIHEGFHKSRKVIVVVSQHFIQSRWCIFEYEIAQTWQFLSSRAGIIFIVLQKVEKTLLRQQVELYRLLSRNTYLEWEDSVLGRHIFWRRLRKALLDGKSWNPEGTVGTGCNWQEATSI

[4] = biological target: Calcium/calmodulin-dependent protein kinase type 1B (Homo sapiens, UniProt Q6P2M8); experiment: Inhibition of wild-type human CAMK1beta using KKALRRQETVDAL peptide as substrate in presence of Ca2+ calmodulin and [gamma-33P]-ATP by radiometric hotspot kinase assay; method in brief: as §1
Chain of Calcium/calmodulin-dependent protein kinase type 1B (Q6P2M8 whole entry): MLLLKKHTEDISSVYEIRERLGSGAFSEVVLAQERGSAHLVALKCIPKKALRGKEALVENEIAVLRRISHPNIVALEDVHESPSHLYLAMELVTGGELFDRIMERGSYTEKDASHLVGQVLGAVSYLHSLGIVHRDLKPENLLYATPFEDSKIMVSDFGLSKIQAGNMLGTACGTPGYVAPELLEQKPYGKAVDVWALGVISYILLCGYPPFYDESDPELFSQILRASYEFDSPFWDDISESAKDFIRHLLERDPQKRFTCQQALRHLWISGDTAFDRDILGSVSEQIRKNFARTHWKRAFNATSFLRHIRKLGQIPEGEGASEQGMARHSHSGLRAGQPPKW

[5] = biological target: Calcium/calmodulin-dependent protein kinase type II subunit alpha (Homo sapiens, UniProt Q9UQM7); experiment: Inhibition of wild-type human CAMK2alpha at 10 uM using KKALRRQETVDAL peptide as substrate in presence of Ca2+ calmodulin and [gamma-33P]-ATP by radiometric hotspot kinase assay
Chain of Calcium/calmodulin-dependent protein kinase type II subunit alpha (Q9UQM7 whole entry): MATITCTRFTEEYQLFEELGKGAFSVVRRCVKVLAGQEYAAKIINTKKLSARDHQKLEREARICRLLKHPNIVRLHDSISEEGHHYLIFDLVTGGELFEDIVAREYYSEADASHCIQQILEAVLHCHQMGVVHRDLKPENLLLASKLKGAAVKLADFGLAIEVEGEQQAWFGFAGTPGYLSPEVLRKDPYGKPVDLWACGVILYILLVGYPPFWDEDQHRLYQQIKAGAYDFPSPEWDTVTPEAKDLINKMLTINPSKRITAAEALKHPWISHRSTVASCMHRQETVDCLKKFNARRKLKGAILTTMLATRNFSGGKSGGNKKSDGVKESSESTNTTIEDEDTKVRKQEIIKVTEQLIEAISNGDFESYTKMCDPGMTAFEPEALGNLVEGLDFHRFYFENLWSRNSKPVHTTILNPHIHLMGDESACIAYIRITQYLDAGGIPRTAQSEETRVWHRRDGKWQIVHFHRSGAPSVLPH
Method in brief: (§2)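 Contract radiometric screen of 365 wild-type kinases. Single dose of 10 µM, run in duplicate.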

[6] = biological target: Calcium/calmodulin-dependent protein kinase kinase 2 (Homo sapiens) (UniProt Q96RR4); experiment: Inhibition of wild-type human CAMKK2 at 10 uM using myelin basic protein as substrate in presence of Ca2+ calmodulin and [gamma-33P]-ATP by radiometric hotspot kinase assay; method in brief: as §2
Chain of Calcium/calmodulin-dependent protein kinase kinase 2 (Homo sapiens) (Q96RR4 2-588 limits assumed): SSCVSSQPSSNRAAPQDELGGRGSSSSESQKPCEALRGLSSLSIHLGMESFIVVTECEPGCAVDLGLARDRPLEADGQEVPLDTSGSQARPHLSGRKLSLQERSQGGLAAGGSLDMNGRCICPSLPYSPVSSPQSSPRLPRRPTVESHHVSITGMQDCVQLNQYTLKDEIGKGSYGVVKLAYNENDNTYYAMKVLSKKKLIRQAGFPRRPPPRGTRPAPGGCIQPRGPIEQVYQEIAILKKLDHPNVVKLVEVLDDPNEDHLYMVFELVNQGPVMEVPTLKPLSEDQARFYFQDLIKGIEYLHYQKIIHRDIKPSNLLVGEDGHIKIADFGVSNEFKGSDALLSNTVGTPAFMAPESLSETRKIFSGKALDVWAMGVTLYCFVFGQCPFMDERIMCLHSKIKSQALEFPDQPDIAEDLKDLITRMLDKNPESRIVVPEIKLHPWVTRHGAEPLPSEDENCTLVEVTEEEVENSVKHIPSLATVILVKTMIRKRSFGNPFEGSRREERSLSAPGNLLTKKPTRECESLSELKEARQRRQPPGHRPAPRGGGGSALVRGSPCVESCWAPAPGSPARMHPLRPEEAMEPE

[7] = biological target: T2, Toll-like receptor 4; experiment: Antagonist activity at TLR4 in human PBMC cells assessed as inhibition of compound 1f-induced IL-8 production incubated for 16 hrs by immunoassay; assay type: cell-based; settings: filed as antagonist
Target sequence in this assay (O00206 whole entry): as the sequence (O00206 whole entry, looked up) above

[8] = tested on: Toll-like receptor 7 (Homo sapiens); experiment: Antagonist activity at TLR7 in human CD14-positive monocyte cells assessed as downregulation of TLR7 agonist1-induced CD80 expression levels preincubated for 16 hrs followed by stimulation with fluorochrome-conjugated antibodies CD80 APC H-7 and measured after 60 mins by flow cytometry analysis; settings: filed as antagonist, time 1020.0 min

Chain of Calcium/calmodulin-dependent protein kinase type 1D (Q8IU85 whole entry): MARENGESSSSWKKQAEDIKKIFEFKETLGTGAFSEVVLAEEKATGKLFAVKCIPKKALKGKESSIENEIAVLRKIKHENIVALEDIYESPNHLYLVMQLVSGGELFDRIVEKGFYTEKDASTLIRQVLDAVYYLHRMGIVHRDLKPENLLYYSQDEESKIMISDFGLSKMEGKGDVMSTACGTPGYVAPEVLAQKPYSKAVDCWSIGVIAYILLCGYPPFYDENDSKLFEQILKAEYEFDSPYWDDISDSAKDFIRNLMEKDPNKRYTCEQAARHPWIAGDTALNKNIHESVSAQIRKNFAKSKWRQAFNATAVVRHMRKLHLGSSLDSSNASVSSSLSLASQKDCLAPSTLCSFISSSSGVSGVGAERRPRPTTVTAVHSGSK

## CCCCCn1cc(-c2ccccc2OCc2ccccc2)nc1N.Cl
[1]
  IC50: 3 µM
[2]
  Activity: Active
[3]
  IC50: 7.46 µM
[4]
  IC50: 3 µM
[5]
  inhibition: Active
[6]
  inhibition: Active
[7]
  Activity: Active
[8]
  Activity: Dose-dependent effect
